Source: PubChem (several laboratories)
Hits are enriched below; roughly 2.6% of the tested compounds scored in any of these assays.
Rce1 inhib – inhibitors of yeast Ras-converting enzyme; Q03530; yeast membranes, quenched prenylated peptide cleavage fluorescence; calls only; 290,000 tested, 0.27% active; AID 2563;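 active = fall in fluorescence gain of 50% or more versus controls, with final raw signal at or below 3038400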;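 note: plate controls were neutral control wells for no effect and wells lacking membranes for full effect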
Platelet DG rel – modulates dense granule release in human platelets. human platelet-rich plasma, SFLLRN dense granule ATP release, luminescence. inhibition, %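 (compounds screened at 7.5 µM in platelet-rich plasma)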. 300,000 tested, 0.22% active. AID 1663;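 active = mean replicate score, as percent of positive control, at or above 50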
TAAR1 agonist – human TAAR1 agonism; Q96RJ0; CHO RD-HGA16 TAAR1, Fluo-8 calcium fluorescence; vehicle wells 0%, saturating PEA agonist 100%; activation, % at 3 µM; 360,000 tested, 0.99% active; AID 624467;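 active = activation above the mean activation of all test compounds in the run plus 3 SD, cut at about 38% in these data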
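Test system: RD-HGA16 (CHO) cells co-expressing Gα16 and hTAAR1 | Doses: Single dose, 3 µM | Schedule: 17-24 h seeding, 75 min 37 °C dye, 30 min RT | Evaluation: % activation from peak over basal fluorescence ratio, DMSO-to-PEA scaled | Technique: Kinetic Fluo-8 calcium fluorescence | Benchmarks: Low control DMSO, high control PEA (EC100)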
TAAR1 antagonist – antagonists of human TAAR1. CHO RD-HGA16 TAAR1, Fluo-8 calcium fluorescence, antagonist. inhibition, % at 3 µM. 360,000 tested, 1.5% active. Q96RJ0. AID 624466;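 active = inhibition above a per-plate cutoff, the mean inhibition of test compounds on that plate plus 3 SD, cut at about 49% in these data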;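 note: 0% = DMSO plus EC80 beta-PEA response and 100% = DMSO alone without agonist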
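Test system – hTAAR1-expressing CHO RD-HGA16 cells, Gα16-coupled · Reagent – β-PEA at EC80 concentration, post-compound challenge · Compound dosing – 3 µM, single point · Timing – 140 s kinetic read after compound, 140 s after agonist · Detection – Fluo-8 intracellular calcium dye fluorescence, real-time kinetic reads · Control set – DMSO and EC80 PEA controls · Repeats – n of 1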
VLA-4 inh – inhibition in a human VLA-4 binding assay; AID 2557; inhibition, % (about 7 µM as worked out from the volumes in the protocol); 330,000 tested, 0.2% active; P13612; VLA-4 expressing cells, ligand binding flow cytometry; in the data active = inhibition above about 50%
Target sequence (P13612 whole entry, looked up): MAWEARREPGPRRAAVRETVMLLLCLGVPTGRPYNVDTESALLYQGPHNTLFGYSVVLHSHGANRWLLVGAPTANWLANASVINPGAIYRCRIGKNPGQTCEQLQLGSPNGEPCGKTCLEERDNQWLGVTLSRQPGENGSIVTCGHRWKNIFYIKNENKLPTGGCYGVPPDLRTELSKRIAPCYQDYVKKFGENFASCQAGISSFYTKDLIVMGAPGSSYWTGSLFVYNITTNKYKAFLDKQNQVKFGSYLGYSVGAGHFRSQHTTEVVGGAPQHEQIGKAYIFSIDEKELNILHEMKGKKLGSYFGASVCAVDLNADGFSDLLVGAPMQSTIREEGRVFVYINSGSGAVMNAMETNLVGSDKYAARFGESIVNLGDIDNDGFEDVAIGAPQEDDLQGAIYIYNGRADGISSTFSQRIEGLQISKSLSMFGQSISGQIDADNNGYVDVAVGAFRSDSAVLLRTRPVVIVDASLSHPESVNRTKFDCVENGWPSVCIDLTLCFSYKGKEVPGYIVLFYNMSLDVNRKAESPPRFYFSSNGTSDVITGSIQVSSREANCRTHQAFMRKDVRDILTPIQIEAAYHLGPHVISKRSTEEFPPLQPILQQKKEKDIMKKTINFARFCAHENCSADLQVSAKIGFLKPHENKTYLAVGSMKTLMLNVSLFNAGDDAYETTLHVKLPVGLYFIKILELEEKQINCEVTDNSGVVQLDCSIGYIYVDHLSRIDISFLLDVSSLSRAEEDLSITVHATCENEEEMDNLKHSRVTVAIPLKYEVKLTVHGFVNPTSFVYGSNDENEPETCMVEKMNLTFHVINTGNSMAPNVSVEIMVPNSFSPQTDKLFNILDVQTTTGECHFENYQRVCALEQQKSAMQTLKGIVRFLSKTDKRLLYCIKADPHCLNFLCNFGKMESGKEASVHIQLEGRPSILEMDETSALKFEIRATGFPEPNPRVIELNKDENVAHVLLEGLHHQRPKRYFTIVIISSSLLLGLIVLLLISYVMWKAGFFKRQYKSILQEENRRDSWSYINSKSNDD
TAAR1 ag confirm – human TAAR1 agonism, confirmed; shares compounds with TAAR1 agonist; 2,400 tested, 82% active; CHO RD-HGA16 TAAR1, Fluo-8 calcium fluorescence; scaled: DMSO 0%, maximal phenethylamine 100%; activation, % at 3 µM;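 active = activation above a cutoff set at the run's mean compound activation plus 3 SD, cut at about 39% in these data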
Ga16 nonsel ag – nonselective agonism, TAAR1 counter-screen; shares compounds with TAAR1 agonist; CHO-Ga16 parental, Fluo-8 calcium fluorescence; normalized to maximal ATP response, DMSO zero; activation, % at 3 µM; 2,400 tested, 50% active;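 active = activation above the run cutoff, the mean activation over all tested wells plus 3 SD, cut at about 12% in these data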;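 note: 0% = DMSO wells and 100% = maximal ATP response on the peak over basal ratio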
TAAR1 desensitize – TAAR1 response desensitization, agonist counter-screen; shares compounds with TAAR1 agonist; CHO RD-HGA16 hTAAR1, Fluo-8 calcium, beta-PEA response inhibition; inhibition, % at 3 µM; 2,400 tested, 46% active; AID 651951;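 active = inhibition above the run cutoff, the mean inhibition of all test compounds plus 3 SD, cut at about 49% in these data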;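 note: beta-PEA stimulus applied at its EC80; loss of beta-PEA calcium signal after compound pretreatment read as receptor desensitization; 0% = DMSO with beta-PEA at EC80 and 100% = DMSO alone without agonist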
Ga16 nonsel ant – nonselective Ga16 antagonist in TAAR1 agonist counter-screen. inhibition, % at 3 µM. 2,400 tested, 39% active. CHO-Ga16 ATP-induced calcium, Fluo-8 fluorescence. shares compounds with TAAR1 agonist;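 active = inhibition above the plate's mean compound inhibition plus 3 SD, computed per plate, cut at about 22% in these data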;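 note: 0% = EC80 ATP with DMSO and 100% = DMSO wells without ATP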
An asterisk follows results filed as active; i = inactive; . = not tested or not shown; ! = a repeat was not active.

SMILES	Rce1 inhib	Platelet DG rel	TAAR1 agonist	TAAR1 antagonist	VLA-4 inh	TAAR1 ag confirm	Ga16 nonsel ag	TAAR1 desensitize	Ga16 nonsel ant
COCc1cc(CN2CCCC(C(=O)Nc3ccc(-c4ccco4)cc3)C2)ccc1OC (stereo not drawn)	i	1	1	-13	-36	.	.	.	.
CC(C)CC(N)c1csc(Nc2ccc(C(F)(F)F)cn2)n1 (stereo not drawn)	.	.	58*	25	.	54*	22*	31	26*
COc1ccc(CNC(=O)c2ccc(-c3c(C)noc3C)c3ccoc23)cc1OC	.	.	-2	-36	.	.	.	.	.
CCOC(=O)C1=C(COC(=O)/C=C/c2cccc(Cl)c2)NC(=O)NC1C (stereo not drawn)	i	6	12	28	-8	.	.	.	.
OC(COc1ccccc1)CN1CCCCC1 (stereo not drawn)	.	.	2	-1	.	.	.	.	.
Cc1ccn2c(CNCC3OCCc4ccccc43)c(C(=O)N3CCCCCC3)nc2c1 (stereo not drawn)	i	-4	84*	39	-3	81*	5	71*	14
COc1ccccc1NC(=S)NC(=O)Cc1ccc(Cl)cc1	i	-1	125*	107*	15	126*	89*	101*	73*
Cc1ccc(CCNC(=O)C2CCN(S(=O)(=O)c3cccc4nsnc34)CC2)cc1	.	3	77*	56*	3	1	4	16	19
COC(=O)c1nc(C(=O)OC)c(C(=O)OC)nc1C(=O)OC	i	2	6	1	6	.	.	.	.
CCCCn1c(N)c(N(CC(C)C)C(=O)c2cc(S(=O)(=O)N3CCCCC3)ccc2C)c(=O)[nH]c1=O	i	-3	7	3	1	.	.	.	.
CCC(C)CCCCNC1=NCCS1 (stereo not drawn)	i	-14	14	-7	6	.	.	.	.
COC(=O)[C@]12CCCCC=C1N(Cc1ccccc1)C(=O)[C@H](CC(=O)NCCc1ccccc1OC)C2	.	.	70*	57*	.	91*	2	77*	6
CC(C)(C)c1cc(C(=O)NN)n(Cc2ccc(F)cc2)n1	.	5	7	46	18	.	.	.	.
Cc1ccc(-c2cc(C(=O)OCC(=O)NC3CC3)c3ccccc3n2)cc1	.	.	2	14	2	.	.	.	.
CC(C)NC(=O)C1(C)CSCC(=O)N1C1CC1 (stereo not drawn)	.	.	0	-18	.	.	.	.	.
Cc1cc(C(=O)CSc2nc3ccc(Cl)cc3[nH]2)c(C)n1Cc1ccco1	i	-1	2	9	9	.	.	.	.
CCc1ccc(/C=C/C(=O)c2cc(Br)ccc(=O)c2O)cc1	i	11	27	32	-10	.	.	.	.
Cc1cc(C2=NNC(=NCCc3ccccc3)SC2)c(C)n1CC1CCCO1 (stereo not drawn)	i	-2	83*	68*	-8	85*	4	57*	20
CCC(=O)Nc1cccc(NC(=S)NC(=O)Cc2ccccc2)c1	i	0	11	8	13	.	.	.	.
COc1cc(/C=C/C(=O)OC(C)C(=O)Nc2c(C)n(C)n(-c3ccccc3)c2=O)ccc1O (stereo not drawn)	i	0	2	-2	10	.	.	.	.
CCCS(=O)(=O)NC(=O)C1(C)CCN(C(=O)c2cccc(C(F)(F)F)c2)C1 (stereo not drawn)	.	.	0	-5	.	.	.	.	.
Cc1ccc(S(=O)(=O)N/N=C/c2ccc(OC3CSC3)cc2)cc1	i	0	91*	93*	20	98*	56*	97*	71*
CC(C)[C@H](NC(=O)c1ccccc1)C(=O)N1CCC[C@H]1C(=O)NCCc1ccccc1Cl	.	.	80*	83*	.	96*	4	93*	4
CCN(C(=O)c1cc2c(=O)[nH]c3ccc(C)cc3c2s1)c1ccc(F)cc1	i	3	0	-36	2	.	.	.	.
Cc1ccccc1C(=O)Oc1cc(N)n(S(=O)(=O)c2ccccc2)n1	i	14	84*	41	4	8	1	-8	10
SMILES	Rce1 inhib	Platelet DG rel	TAAR1 agonist	TAAR1 antagonist	VLA-4 inh	TAAR1 ag confirm	Ga16 nonsel ag	TAAR1 desensitize	Ga16 nonsel ant
CC(=O)c1ccc(OC(C)C)c(CSC(=N)N)c1	i	-3	30	-9	-2	.	.	.	.
CC(C)c1c(C(=O)N/N=C2\CCc3ccccc32)nnn1-c1nonc1N	i	6	62*	8	5	53*	16*	21	13
COc1ccc(S(=O)(=O)n2nc(OC(=O)c3ccccc3)cc2N)cc1	i	-1	57*	7	4	51*	13*	6	16
C[C@@H]1CN([C@H](C)CO)C(=O)c2cccc(NC(=O)Nc3ccc(F)cc3)c2O[C@H]1CN(C)C(=O)Nc1ccc(C(F)(F)F)cc1	.	.	10	8	-12	.	.	.	.
Cc1ccc(C)c(CC(=O)N2CCCC(c3cc(C(=O)Nc4ccccc4Cl)no3)C2)c1 (stereo not drawn)	.	.	-1	-7	.	.	.	.	.
COc1ccc(NC(=O)c2ccccc2[N+](=O)[O-])cc1	i	9	1	-6	14	.	.	.	.
O=C(N/N=C/c1ccncc1)c1nc2ccccc2c(=O)[nH]1	i	-1	62*	-40	10	2	1	9	9
C[C@@H]1CN(c2ccc(N3CCN(C(=O)OC(C)(C)C)C[C@H]3C)cc2C#N)CCN1Cc1ccccc1	.	.	-2	-5	.	.	.	.	.
CC(C)=NNc1nc2c(c(=O)[nH]c(=O)n2C)n1CCc1ccccc1	i	-5	47*	-13	0	37	2	3	18
COC(=O)CCCCCCCCC(=O)Nc1nc2ccccc2s1	i	-6	50*	2	-5	76*	37*	18	5
O=C(CC(NCCc1ccccc1)C(=O)O)Nc1ccc(O)cc1 (stereo not drawn)	i	3	50*	6	1	91*	1	74*	6
NC(N)=N/N=C/c1c(Cl)cccc1Cl	i	-2	61*	54*!	11	88*	2	91*	9
CC(=O)c1c(C)[nH]c(C(=O)COc2ccc3ccc(=O)oc3c2)c1C	i	-4	14	46	-4	.	.	.	.
Nc1nnn(CC(=O)N/N=C/c2cccc3ccccc23)n1	i	-8	0	9	-4	.	.	.	.
Cc1ccc(C(=O)NC(C)c2ccc(F)cc2)cc1 (stereo not drawn)	i	16	0	-10	11	.	.	.	.
Cc1ccc2[nH]c3c(=O)n(Cc4ccncc4)cnc3c2c1	i	-1	-3	-2	2	.	.	.	.
N=c1n(Cc2ccc(Cl)cc2)c2ccccc2n1CC(O)COc1ccccc1 (stereo not drawn)	i	6	34	-4	9	.	.	.	.
CC(C)c1c(C(=O)N/N=C/c2ccc(C(F)(F)F)cc2)nnn1-c1nonc1N	i	-3	150*	79*	1	120*	89*	80*	39*
